Laboratory results reported in publication PMC4339026 (Biopolymers, 2014).
“Also recorded” adds a separate entry of the source. Where two headings read alike, the source gives them in different places. Each block holds one molecule with its values, some of them ahead of it.

Key:
meprin β [1] = target: T1, meprin β (Homo sapiens, UniProt Q16820); test: Meprin β HTS FRET assay, dose response; assay type: biochemical
T1 sequence (Q16820 62-614 limits assumed): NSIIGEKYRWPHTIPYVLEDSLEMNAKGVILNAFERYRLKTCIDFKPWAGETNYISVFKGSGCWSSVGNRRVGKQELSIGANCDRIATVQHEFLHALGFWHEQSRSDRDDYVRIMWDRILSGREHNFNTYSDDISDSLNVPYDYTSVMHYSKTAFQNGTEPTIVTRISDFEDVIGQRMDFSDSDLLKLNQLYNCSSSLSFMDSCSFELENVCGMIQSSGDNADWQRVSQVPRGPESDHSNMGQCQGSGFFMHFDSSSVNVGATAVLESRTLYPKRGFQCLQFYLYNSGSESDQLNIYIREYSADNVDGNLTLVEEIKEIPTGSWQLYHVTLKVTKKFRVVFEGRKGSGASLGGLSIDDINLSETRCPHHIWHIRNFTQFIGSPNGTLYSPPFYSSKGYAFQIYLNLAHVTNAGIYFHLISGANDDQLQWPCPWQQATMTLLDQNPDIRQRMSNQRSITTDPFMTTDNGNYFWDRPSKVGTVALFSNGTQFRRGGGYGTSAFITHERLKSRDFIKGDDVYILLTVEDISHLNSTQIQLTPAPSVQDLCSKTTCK
In short: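 Trypsin-activated meprin β (trypsin removed on immobilized ovomucoid) in 50 mM Hepes, 0.01% Brij-35, pH 7.5, added as 2x (0.15 nM) solution. Pin-transferred inhibitor was preincubated 30 min at RT. 2x (20 μM) (MCA)-EDEDED-(K-ε-DNP) was then added, run 1 h at RT, and read at ex 324/em 393 nm. A 3-fold dilution series was run in quadruplicate, and % inhibition was fitted with a 4-parameter equation. DMSO final was 0.1% or 1.0%.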

meprin α [2] = conditions: cited from earlier work
meprin α [3] = target: T2, meprin α (Homo sapiens, UniProt Q16819); test: Meprin α HTS FRET assay, dose response; assay type: biochemical
T2 sequence (Q16819 66-653 limits assumed): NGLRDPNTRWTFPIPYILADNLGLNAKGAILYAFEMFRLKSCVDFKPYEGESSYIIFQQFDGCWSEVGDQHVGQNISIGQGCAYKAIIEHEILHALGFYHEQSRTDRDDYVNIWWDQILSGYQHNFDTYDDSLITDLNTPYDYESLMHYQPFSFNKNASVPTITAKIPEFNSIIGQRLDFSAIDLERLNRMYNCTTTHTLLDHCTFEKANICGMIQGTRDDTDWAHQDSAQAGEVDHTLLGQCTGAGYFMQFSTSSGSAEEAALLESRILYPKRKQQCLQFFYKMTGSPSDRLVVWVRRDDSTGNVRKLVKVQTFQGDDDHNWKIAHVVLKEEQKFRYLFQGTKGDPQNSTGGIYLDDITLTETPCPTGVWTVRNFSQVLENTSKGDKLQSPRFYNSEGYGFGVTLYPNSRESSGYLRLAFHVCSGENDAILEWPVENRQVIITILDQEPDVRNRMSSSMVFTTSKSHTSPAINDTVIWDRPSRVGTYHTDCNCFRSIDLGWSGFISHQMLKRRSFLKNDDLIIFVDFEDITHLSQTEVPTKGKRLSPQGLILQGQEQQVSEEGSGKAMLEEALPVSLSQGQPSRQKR
In short: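 Recombinant human Strep-tagged meprin α was expressed in baculovirus-infected BTI-TN-5B1-4 cells, trypsin-activated, then freed of trypsin. It was used as a 2x solution at 2.6 nM in 50 mM Hepes, 0.01% Brij-35, pH 7.5. Test compound was pre-incubated 30 min at RT, then 2x (MCA)-YVADAPK-(K-ε-DNP) at 20 μM was added for 1 h at RT. Read at ex 324/em 393 nm. 3-fold dilutions in quadruplicate; 4-parameter fit; 0.1% or 1.0% DMSO.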

meprin β [4] = conditions: read-out: Ki meprin β; cited from earlier work
meprin α [5] = target: T2, meprin α; test: Meprin α LOPAC pilot screen; assay type: biochemical; conditions: 18 μM, hit cutoff 25% inhibition
In short: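 Single-point FRET screen of 1,280 library compounds at 18 μM nominal final concentration, on four plates. Trypsin-activated recombinant human meprin α (2x solution 2.6 nM, Hepes/Brij-35 pH 7.5) was pre-incubated 30 min at RT with test compound added by pin tool. 2x (MCA)-YVADAPK-(K-ε-DNP) at 20 μM was then added for 1 h at RT. Read at ex 324/em 393 nm.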

meprin β [6] = target: T1, meprin β; test: Meprin β LOPAC pilot screen; assay type: biochemical; conditions: 18 μM; for meprin β LOPAC pilot screen outcome: hit cutoff 25% inhibition
meprin β [7] = target: T1, meprin β; test: Meprin β inhibition kinetics / enzyme kinetics; assay type: biochemical
In short: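 Trypsin-activated meprin β at 1 nM was run with (MCA)-EDEDED-(K-ε-DNP) 0.5–25 μM plus varying inhibitor concentrations in 50 mM Hepes, 0.01% Brij-35, pH 7.5, at 25 °C. Fluorescence was read at ex 324/em 393 nm. Rates came from the linear portion of the progress curves. Ki and Ki′ came from nonlinear regression with a mixed-inhibition model. Mechanism came from the alpha parameter and was checked with Lineweaver-Burk plots.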

MMP-9 = MMP-9 (Homo sapiens, UniProt P14780); test: Selectivity testing against zinc metalloproteases: MMP-9; assay type: biochemical; conditions: read-out: IC50 MMP-9; n = 3 Mean ± SD
Chain of MMP-9 (P14780 94-707, species assumed): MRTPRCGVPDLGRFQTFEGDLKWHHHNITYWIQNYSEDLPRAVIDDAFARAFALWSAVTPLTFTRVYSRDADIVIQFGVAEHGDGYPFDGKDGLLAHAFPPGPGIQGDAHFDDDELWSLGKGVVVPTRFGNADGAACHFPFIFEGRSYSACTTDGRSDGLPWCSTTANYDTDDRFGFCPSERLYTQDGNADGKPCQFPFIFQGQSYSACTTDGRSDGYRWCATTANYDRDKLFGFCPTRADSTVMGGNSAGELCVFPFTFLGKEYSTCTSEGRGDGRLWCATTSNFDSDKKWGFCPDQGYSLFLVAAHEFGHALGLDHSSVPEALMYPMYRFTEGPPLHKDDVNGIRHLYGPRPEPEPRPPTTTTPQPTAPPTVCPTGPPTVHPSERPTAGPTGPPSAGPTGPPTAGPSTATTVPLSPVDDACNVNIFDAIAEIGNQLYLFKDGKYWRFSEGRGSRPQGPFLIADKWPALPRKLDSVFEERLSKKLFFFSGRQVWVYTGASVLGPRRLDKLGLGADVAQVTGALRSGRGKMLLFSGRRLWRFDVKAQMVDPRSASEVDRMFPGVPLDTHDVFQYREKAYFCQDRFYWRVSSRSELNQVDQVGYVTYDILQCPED

MMP-2 = target: T3, MMP-2 (Homo sapiens, UniProt P08253); test: Selectivity testing against zinc metalloproteases: MMP-2; assay type: biochemical; conditions: read-out: IC50 MMP-2; n = 3 Mean ± SD
T3 sequence (P08253 110-660): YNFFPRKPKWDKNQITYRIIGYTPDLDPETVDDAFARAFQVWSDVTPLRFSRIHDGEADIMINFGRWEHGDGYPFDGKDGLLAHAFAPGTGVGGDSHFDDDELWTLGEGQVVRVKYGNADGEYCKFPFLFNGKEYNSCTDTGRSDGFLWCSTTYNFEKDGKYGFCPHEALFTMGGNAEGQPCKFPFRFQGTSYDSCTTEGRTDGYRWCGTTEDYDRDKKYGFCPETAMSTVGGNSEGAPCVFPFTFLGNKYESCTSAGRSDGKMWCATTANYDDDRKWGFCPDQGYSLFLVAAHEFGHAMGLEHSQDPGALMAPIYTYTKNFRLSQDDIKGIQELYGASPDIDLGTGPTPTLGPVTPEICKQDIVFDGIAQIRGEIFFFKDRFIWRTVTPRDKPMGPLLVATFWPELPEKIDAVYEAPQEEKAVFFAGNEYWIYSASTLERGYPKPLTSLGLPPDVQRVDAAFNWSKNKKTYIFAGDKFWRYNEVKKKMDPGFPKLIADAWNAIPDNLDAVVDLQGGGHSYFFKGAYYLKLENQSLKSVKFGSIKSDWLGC

ADAM17 = ADAM17 (Homo sapiens, UniProt P78536); test: Selectivity testing against zinc metalloproteases: ADAM17; assay type: biochemical; conditions: read-out: IC50 ADAM17; n = 3 Mean ± SD
Chain of ADAM17 (P78536 215-824, species assumed): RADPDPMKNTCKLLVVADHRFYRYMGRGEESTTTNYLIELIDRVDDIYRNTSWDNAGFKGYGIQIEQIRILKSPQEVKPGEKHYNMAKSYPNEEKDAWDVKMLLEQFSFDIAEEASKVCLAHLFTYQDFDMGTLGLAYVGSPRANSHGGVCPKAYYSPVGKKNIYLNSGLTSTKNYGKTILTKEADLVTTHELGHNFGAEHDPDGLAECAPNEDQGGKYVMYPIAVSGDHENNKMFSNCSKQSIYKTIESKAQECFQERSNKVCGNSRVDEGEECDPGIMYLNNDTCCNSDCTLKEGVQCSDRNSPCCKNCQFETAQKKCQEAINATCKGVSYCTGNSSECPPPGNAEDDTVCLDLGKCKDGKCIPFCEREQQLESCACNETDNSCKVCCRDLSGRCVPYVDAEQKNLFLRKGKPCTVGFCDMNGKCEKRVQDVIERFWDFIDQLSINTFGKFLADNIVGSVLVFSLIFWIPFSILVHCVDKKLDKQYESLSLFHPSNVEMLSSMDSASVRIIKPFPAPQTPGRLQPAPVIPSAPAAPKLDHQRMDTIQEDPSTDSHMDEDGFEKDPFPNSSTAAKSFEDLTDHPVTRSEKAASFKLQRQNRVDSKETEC

MMP-8 = MMP-8 (Homo sapiens, UniProt P22894); test: Selectivity testing against zinc metalloproteases: MMP-8; assay type: biochemical; conditions: read-out: IC50 MMP-8; n = 3 Mean ± SD
Chain of MMP-8 (P22894 101-467, species assumed): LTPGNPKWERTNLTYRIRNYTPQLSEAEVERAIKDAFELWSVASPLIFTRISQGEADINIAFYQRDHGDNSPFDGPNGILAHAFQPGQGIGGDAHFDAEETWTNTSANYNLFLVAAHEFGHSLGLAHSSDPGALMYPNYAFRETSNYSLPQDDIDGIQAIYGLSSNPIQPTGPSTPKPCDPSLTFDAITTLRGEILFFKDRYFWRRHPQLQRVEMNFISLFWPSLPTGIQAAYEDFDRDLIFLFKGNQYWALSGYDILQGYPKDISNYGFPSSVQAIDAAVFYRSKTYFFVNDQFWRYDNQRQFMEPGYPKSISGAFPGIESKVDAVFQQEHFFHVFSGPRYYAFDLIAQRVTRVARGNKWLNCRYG

MMP-14 = MMP-14 (Homo sapiens, UniProt P50281); test: Selectivity testing against zinc metalloproteases: MMP-14; assay type: biochemical; conditions: read-out: IC50 MMP-14; n = 3 Mean ± SD
ADAM10 = target: T4, ADAM10 (Homo sapiens, UniProt O14672); test: Selectivity testing against zinc metalloproteases: ADAM10; assay type: biochemical; conditions: read-out: IC50 ADAM10; n = 3 Mean ± SD
T4 sequence (O14672 214-748): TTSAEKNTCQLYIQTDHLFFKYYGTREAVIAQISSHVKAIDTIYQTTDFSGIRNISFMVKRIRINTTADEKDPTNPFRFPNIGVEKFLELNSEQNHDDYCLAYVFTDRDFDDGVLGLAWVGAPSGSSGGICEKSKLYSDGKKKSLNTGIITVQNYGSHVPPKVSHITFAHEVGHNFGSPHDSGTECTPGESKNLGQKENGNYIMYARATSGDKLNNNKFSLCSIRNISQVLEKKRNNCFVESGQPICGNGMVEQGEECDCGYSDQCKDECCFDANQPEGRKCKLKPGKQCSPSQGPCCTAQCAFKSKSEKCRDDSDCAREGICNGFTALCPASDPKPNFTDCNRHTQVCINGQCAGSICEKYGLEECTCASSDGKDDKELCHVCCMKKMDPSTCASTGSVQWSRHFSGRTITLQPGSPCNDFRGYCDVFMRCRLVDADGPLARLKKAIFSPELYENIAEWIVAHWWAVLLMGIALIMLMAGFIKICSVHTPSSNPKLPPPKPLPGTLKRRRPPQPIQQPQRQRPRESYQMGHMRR

MMP-13 = MMP-13 (Homo sapiens, UniProt P45452); test: Selectivity testing against zinc metalloproteases: MMP-13; assay type: biochemical; conditions: read-out: IC50 MMP-13; n = 3 Mean ± SD

SMILES: CNC(=O)[C@H](Cc1c[nH]c2ccccc12)NC(=O)[C@@H](CC(=O)NO)CC(C)C [galardin]
Ki (meprin β [4]): 8.9 ± 0.71 µM

SMILES: c1ccc(-c2ccccn2)nc1 [2,2′-bipyridyl]
meprin β LOPAC pilot screen outcome (meprin β [6]): inactive | meprin α LOPAC pilot screen outcome (meprin α [5]): inactive

SMILES: N.N.O=C([O-])C1(C(=O)[O-])CCC1.[Pt+2] [Carboplatin, carboplatin]
% inhibition meprin β in pilot screen (meprin β [6]): negative inhibition values | meprin β LOPAC pilot screen outcome (meprin β [6]): selective hits

SMILES: O=P(O)(O)C(Cl)(Cl)P(=O)(O)O [clodronic acid]
meprin β LOPAC pilot screen outcome (meprin β [6]): inactive | meprin α LOPAC pilot screen outcome (meprin α [5]): inactive

SMILES: O=C(O)[C@@H]1C[C@H](C(=O)O)N1 [cis-Azetidine-2,4-dicarboxylic acid]
meprin α LOPAC pilot screen outcome (meprin α [5]): selective hits

SMILES: Cc1nc(N=Nc2cc(S(=O)(=O)[O-])c3cc([N+](=O)[O-])cc(S(=O)(=O)[O-])c3c2)c(COP(=O)([O-])[O-])c(C=O)c1O.[Na+].[Na+].[Na+].[Na+] [PPNDS, Pyridoxal-5′-phosphate-6-(2′-naphthylazo-6′-nitro-4′,8′-disulfonate) tetrasodium]
Ki lower than IC50, fold (meprin β [7]; meprin β Ki versus HTS IC50): 10 fold | α = Ki/Ki′ (meprin β [7]; mixed-model inhibition, non-linear regression): 36 ± 27 | mechanism of inhibition of meprin β (meprin β [7]; non-linear regression and Lineweaver-Burke plots): pure competitive inhibition modality; also recorded: pure competitive inhibition mechanism | Ki (meprin β [7]; read-out: Ki meprin β, substrate (MCA)-EDEDED-(K-ε-DNP), mixed inhibition model): 0.008 ± 0.0024 µM | IC50 (MMP-9): 40 ± 2.5 µM | IC50 (MMP-2): 31 ± 2 µM | IC50 (ADAM17): 91 ± 7.1 µM | IC50 (MMP-8): 1 ± 0.1 µM | IC50 (MMP-14): 73 ± 7 µM | potency differential meprin β versus meprin α (meprin β [1]; ratio of IC50 values): ~1000 fold | selectivity ratio meprin β versus MMP-8 (meprin β [1]; ratio of IC50 values): approximately 12 fold | IC50 (meprin β [1]; read-out: IC50 Meprin β, selectivity testing, n = 3 Mean ± SD): 0.08 ± 0.005 µM | IC50 (meprin α [3]; read-out: IC50 Meprin α, selectivity testing, n = 3 Mean ± SD): 67 ± 4.5 µM | meprin β LOPAC pilot screen outcome (meprin β [6]): selective hits | IC50 (ADAM10): 19 ± 1.1 µM | IC50 (MMP-13): 69 ± 4.3 µM

SMILES: O.c1cnc2c(c1)ccc1cccnc12 [1,10-phenanthroline monohydrate]
meprin β LOPAC pilot screen outcome (meprin β [6]): inactive | meprin α LOPAC pilot screen outcome (meprin α [5]): inactive

SMILES: CNC(=O)[C@H](Cc1ccccc1)NC(=O)[C@H](CC(C)C)[C@H](CSc1cccs1)C(=O)NO [batimastat]
Ki (meprin β [4]): 18 ± 2.2 µM

Further lines, with some results ahead:

IC50 (meprin β [1]; IC50 meprin β, 0.1% DMSO): 5.2 ± 0.1 µM | IC50 (meprin β [1]; IC50 meprin β, 1.0% DMSO): 4.5 ± 0.1 µM | IC50 (meprin α [3]; IC50 meprin α, 0.1% DMSO): 0.0015 ± 7e-05 µM | IC50 (meprin α [3]; IC50 meprin α, 1.0% DMSO): 0.0025 ± 0.0001 µM | meprin α LOPAC pilot screen outcome (meprin α [5]): meprin α selective | meprin α LOPAC pilot screen outcome (meprin α [5]; listed as Actinonin): selective hits
SMILES: CCCCC[C@H](CC(=O)NO)C(=O)N[C@H](C(=O)N1CCC[C@H]1CO)C(C)C [actinonin]
fold more potent inhibition of meprin α than meprin β (meprin α [2]; ratio of Ki values): 100 fold | Ki (meprin α [2]; read-out: Ki meprin α): 0.02 µM | Ki (meprin β [4]): 2 µM

meprin α LOPAC pilot screen outcome (meprin α [5]): selective hits
SMILES: CC(=O)c1ccc(S(=O)(=O)NC(=O)NC2CCCCC2)cc1 [Acetohexamide]

meprin α LOPAC pilot screen outcome (meprin α [5]): selective hits
SMILES: CCN(CC)CCNC(=O)c1ccc(NC(C)=O)cc1.Cl [N-Acetylprocainamide hydrochloride]

meprin β LOPAC pilot screen outcome (meprin β [6]): inactive | meprin α LOPAC pilot screen outcome (meprin α [5]): inactive
SMILES: CC(C)C[C@H](NC(=O)[C@H](O)[C@H](N)Cc1ccccc1)C(=O)O.Cl [epibestatin HCl]
